Measurements: ChEMBL document CHEMBL1144854, “Synthesis and biological evaluation of novel 6-substituted 5-alkyl-2-(arylcarbonylmethylthio)pyrimidin-4(3H)-ones as potent non-nucleoside HIV-1 reverse transcriptase inhibitors” (Bioorg Med Chem, 2008)
The source made the active and inactive calls. The rule behind the calls is not given here.

Columns and labels:
[1] = tested on: Human immunodeficiency virus 2; experiment: Antiviral activity against HIV2 ROD infected in MT4 cells by MTT; assay type: functional, organism-based; conditions: Human immunodeficiency virus 2, ROD
Outline: (§1)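 MT-4 cells at 1 × 10^5 cells/mL were infected at MOI 0.02 with virus stocks pre-titrated in MT-4 cells (CCID50) and immediately plated onto serial compound dilutions. Compound stocks were 50 mM in DMSO. Viable cells were counted by MTT after 4 days at 37 °C. EC50 is the concentration giving 50% protection from viral cytopathicity, as the mean of ≥2 separate experiments.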

[2] = Selectivity index, ratio of CC50 for human MT4 cells to EC50 for HIV1 3B; assay type: functional
[3] = tested on: Human immunodeficiency virus 1; experiment: Antiviral activity against HIV1 3B infected in MT4 cells by MTT; assay type: functional, organism-based; conditions: Human immunodeficiency virus 1, 3B; outline: as §1
[4] = Cytotoxicity against human MT4 cells; assay type: cell-based
Outline: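 Uninfected MT-4 cells were run in parallel with the antiviral plates: serial compound concentrations from 50 mM DMSO stocks, 4 days at 37 °C, viability by MTT. CC50 is the concentration cutting viability by 50%, as the mean of ≥2 separate experiments.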

[5] = Selectivity index, ratio of CC50 for human MT4 cells to EC50 for HIV1 RES056
[6] = tested on: Human immunodeficiency virus 1; experiment: Antiviral activity against HIV1 RES056 infected in MT4 cells by MTT; assay type: functional, organism-based; conditions: Human immunodeficiency virus 1, RES056, MT4; outline: as §1
MT4 = experiment: Selectivity index, ratio of CC50 for human MT4 cells to EC50 for HIV1 RES056

**Q.** What does the source list for COc1ccc(C(=O)CSc2nc(Cc3c(Cl)cccc3Cl)c(C)c(=O)[nH]2)cc1?
**A.** EC50 [1]: > 278 µM; Ratio CC50/EC50 [2]: >6318; EC50 [3]: 0.044 µM; CC50 [4]: > 278 µM

**Q.** What does the source list for COc1ccc(C(=O)CSc2nc(Cc3ccccc3Br)c(C)c(=O)[nH]2)cc1?
**A.** EC50 [1]: > 272 µM; Ratio CC50/EC50 [2]: >432; EC50 [3]: 0.63 µM; CC50 [4]: > 272 µM

**Q.** With CCc1c(Cc2cc(C)cc(C)c2)nc(SCC(=O)c2ccccc2)[nH]c1=O as the compound, how does the “Ratio CC50/EC50” value [5] read?
**A.** >16

**Q.** What about the EC50 [1] of the same compound?
**A.** 154 µM

**Q.** And the “Ratio CC50/EC50” value [2]?
**A.** >31800

**Q.** And the EC50 [3]?
**A.** 0.01 µM

**Q.** And the EC50 [6]?
**A.** 19.8 µM

**Q.** And the CC50 [4]?
**A.** > 318 µM

**Q.** For Cc1c(Cc2cccc3ccccc23)nc(SCC(=O)c2ccccc2)[nH]c1=O, which EC50 [1] is on record?
**A.** ≥ 42.2 µM

**Q.** What about the “Ratio CC50/EC50” value [2] of the same compound?
**A.** >=1386

**Q.** And the EC50 [3]?
**A.** 0.22 µM

**Q.** And the CC50 [4]?
**A.** ≥ 305 µM

**Q.** With O=C1Nc2ccc(Cl)cc2C(C#CC2CC2)(C(F)(F)F)O1 (single isomer, unassigned) [EFAVIRENZ] as the compound, how does the CC50 [4] read?
**A.** > 6.34 µM

**Q.** Which results are given for COc1ccc(C(=O)CSc2nc(Cc3ccc(Br)cc3)c(C)c(=O)[nH]2)cc1?
**A.** EC50 [1]: ≥ 226 µM; Ratio CC50/EC50 [2]: >30; EC50 [3]: 8.97 µM; CC50 [4]: > 272 µM

**Q.** What does the source list for CCc1c(Cc2cc(C(F)(F)F)cc(C(F)(F)F)c2)nc(SCC(=O)c2ccc(OC)cc2)[nH]c1=O?
**A.** EC50 [1]: > 236 µM; Ratio CC50/EC50 [2]: >299; EC50 [3]: 0.79 µM; CC50 [4]: > 236 µM

**Q.** What does the source list for COc1ccc(C(=O)CSc2nc(Cc3cc(C(F)(F)F)cc(C(F)(F)F)c3)c(C)c(=O)[nH]2)cc1?
**A.** EC50 [1]: > 242 µM; Ratio CC50/EC50 [2]: >5; EC50 [3]: 46.1 µM; CC50 [4]: > 242 µM

**Q.** Which “Ratio CC50/EC50” value [2] does the source give for CC(C)Nc1cccnc1N1CCN(C(=O)c2cc3cc(NS(C)(=O)=O)ccc3[nH]2)CC1 [DELAVIRDINE] here?
**A.** >50

**Q.** And the EC50 [3]?
**A.** 0.072 µM

**Q.** What about the EC50 [6] of the same compound?
**A.** > 3.62 µM

**Q.** And the CC50 [4]?
**A.** > 3.62 µM

**Q.** With COc1ccc(C(=O)CSc2nc(C(c3ccccc3)c3ccccc3)c(C)c(=O)[nH]2)cc1 as the compound, how does the EC50 [1] read?
**A.** > 274 µM

**Q.** And the “Ratio CC50/EC50” value [2]?
**A.** >199

**Q.** What about the EC50 [3] of the same compound?
**A.** 1.38 µM

**Q.** What about the CC50 [4] of the same compound?
**A.** > 274 µM

**Q.** What does the source list for CCc1c(Cc2ccccc2Br)nc(SCC(=O)c2ccc(OC)cc2)[nH]c1=O?
**A.** EC50 [1]: > 187 µM; Ratio CC50/EC50 [2]: 4675; EC50 [3]: 0.04 µM; CC50 [4]: 187 µM

**Q.** With COc1ccc(C(=O)CSc2nc(Cc3cc(C)cc(C)c3)c(C)c(=O)[nH]2)cc1 as the compound, how does the Activity (MT4) read?
**A.** inactive

**Q.** What about the EC50 [1] of the same compound?
**A.** 60.6 µM

**Q.** What about the “Ratio CC50/EC50” value [2] of the same compound?
**A.** >5704

**Q.** What about the EC50 [3] of the same compound?
**A.** 0.054 µM

**Q.** And the EC50 [6]?
**A.** > 308 µM

**Q.** What about the CC50 [4] of the same compound?
**A.** > 308 µM

**Q.** With Cc1cn([C@H]2C[C@H](N=[N+]=[N-])[C@@H](CO)O2)c(=O)[nH]c1=O [ZIDOVUDINE] as the compound, how does the “Ratio CC50/EC50” value [5] read?
**A.** >15592

**Q.** And the “Ratio CC50/EC50” value [2]?
**A.** >17990

**Q.** And the EC50 [3]?
**A.** 0.005 µM

**Q.** What about the EC50 [6] of the same compound?
**A.** 0.006 µM

**Q.** And the CC50 [4]?
**A.** > 93.5 µM

**Q.** Which EC50 [1] does the source give for CCc1c(Cc2ccc(-c3ccccc3)cc2)nc(SCC(=O)c2ccc(OC)cc2)[nH]c1=O here?
**A.** > 266 µM

**Q.** What about the EC50 [3] of the same compound?
**A.** > 266 µM

**Q.** And the CC50 [4]?
**A.** > 266 µM

**Q.** With COc1ccc(C(=O)CSc2nc(Cc3cccc(Br)c3)c(C)c(=O)[nH]2)cc1 as the compound, how does the EC50 [1] read?
**A.** 203 µM

**Q.** And the “Ratio CC50/EC50” value [2]?
**A.** >=220

**Q.** What about the EC50 [3] of the same compound?
**A.** 0.89 µM

**Q.** What about the CC50 [4] of the same compound?
**A.** ≥ 196 µM

**Q.** For CCc1c(Cc2ccc(Br)cc2)nc(SCC(=O)c2ccc(OC)cc2)[nH]c1=O, which EC50 [1] is on record?
**A.** > 264 µM

**Q.** And the “Ratio CC50/EC50” value [2]?
**A.** >33

**Q.** What about the EC50 [3] of the same compound?
**A.** 7.94 µM

**Q.** And the CC50 [4]?
**A.** > 264 µM

**Q.** For CCc1c(C(c2ccccc2)c2ccccc2)nc(SCC(=O)c2ccc(OC)cc2)[nH]c1=O, which EC50 [1] is on record?
**A.** > 266 µM

**Q.** What about the “Ratio CC50/EC50” value [2] of the same compound?
**A.** >76

**Q.** What about the EC50 [3] of the same compound?
**A.** 3.49 µM

**Q.** What about the CC50 [4] of the same compound?
**A.** > 266 µM

**Q.** Which EC50 [1] does the source give for CCc1c(Cc2cc(C)cc(C)c2)nc(SCC(=O)c2ccc(OC)cc2)[nH]c1=O here?
**A.** 52.8 µM

**Q.** What about the “Ratio CC50/EC50” value [2] of the same compound?
**A.** >=13278

**Q.** What about the EC50 [3] of the same compound?
**A.** 0.018 µM

**Q.** And the EC50 [6]?
**A.** > 239 µM

**Q.** What about the CC50 [4] of the same compound?
**A.** ≥ 239 µM

**Q.** With CCc1c(Cc2cccc(Br)c2)nc(SCC(=O)c2ccc(OC)cc2)[nH]c1=O as the compound, how does the EC50 [1] read?
**A.** > 142 µM

**Q.** What about the “Ratio CC50/EC50” value [2] of the same compound?
**A.** 887

**Q.** And the EC50 [3]?
**A.** 0.16 µM

**Q.** And the CC50 [4]?
**A.** 142 µM

**Q.** For COc1ccc(C(=O)CSc2nc(Cc3cccc(O)c3)c(C)c(=O)[nH]2)cc1, which EC50 [1] is on record?
**A.** > 59 µM

**Q.** What about the “Ratio CC50/EC50” value [2] of the same compound?
**A.** 16

**Q.** What about the EC50 [3] of the same compound?
**A.** 4.44 µM

**Q.** What about the CC50 [4] of the same compound?
**A.** 70 µM
